Assay: Toxicity liver stage against HepG2, at 10uM
Assay type: cell-based
Parameters: test concentration 10 uM, cell line HepG2-A16-CD81EGFP
Conditions: human, HepG2-A16-CD81EGFP cells; read-out: INHIBITION
Procedure, shortened: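 Uninfected HepG2-A16-CD81EGFP cells, 3 × 10^3 per well, 1536-well, plated on prespotted compound at 10 μM final, parasite-free screening media added to match infected plates; puromycin 10 μM positive, DMSO 0.5% negative; run in parallel with 48 h PbLuc assay at 37 °C, 5% CO2; viability by CellTiter-Glo luminescence, normalized to controls.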

Row | SMILES | cytotoxicity at 10 µM [%]
1 | O=C1CCCCN1CCC(=O)N1CCCCC1c1ccc(F)cc1 (centres undefined) | -41.7
2 | CN(c1ccncn1)C1CC2(CCN(C(=O)Cc3cccs3)C2)C1 (centres undefined) | -5.97
3 | O=C(c1cccc(F)c1)N1CCc2ncc(Cn3cccn3)n2CC1 | 2.05
4 | CNC(=O)N1CC[C@@H]2CN(Cc3cccc(OC)c3)S(=O)(=O)[C@@H]2CC1 | -108
5 | Cc1nc2ccccc2n1Cc1cc(C(=O)N(C)C2CCOCC2)no1 | 25.7
6 | O=C(c1ccnnc1)N1CCc2ncnc(C3CCOC3)c2CC1 (centres undefined) | -77.5
7 | CCN(CC)S(=O)(=O)N1CCCC(c2ccc(C(=O)O)cc2)C1 (centres undefined) | -7.27
8 | CCCC1CN(CCOC)C(=O)c2cccnc2O1 (centres undefined) | 5.42
9 | O=C1CO[C@@H]2CN(S(=O)(=O)c3ccccc3)C[C@H]2N1CC1CC1 | -3.1
10 | CC(C)C(=O)N1CCC(Cc2nccnc2Nc2ccccn2)CC1 | -7.08
11 | Cc1ccc2c(cnn2CCC(=O)NCc2csc(C)n2)c1 | 1.14
12 | Nc1nccnc1C(=O)NC1CCCN(Cc2c(F)cccc2F)C1 (centres undefined) | -2.14
13 | Cc1nc(N(C)C)cc(C2(C)CCNCC2)n1 | -6.07
14 | CC1Cn2c(nc3c2c(=O)[nH]c(=O)n3C)O1 (centres undefined) | 1.26
15 | Cc1ccc(CNC2(Cc3cc(-c4ccc(F)cc4)on3)COC2)o1 | 8.13
16 | Cc1ccc(CCNc2nccc(-c3cc(C(=O)O)ccn3)n2)o1 | -2.86
17 | Cc1ccccc1C(=O)N1C[C@@H]2C(CN(C)CCc3ccccn3)[C@@H]2C1 (some centres undefined) | -54.9
18 | CCc1nc(N2CCCC(CCOC)(C(=O)O)C2)ncc1C (centres undefined) | 4.11
19 | CNC(=O)[C@@H](CC(C)C)N1CCC[C@H]1C(=O)N(C)Cc1cccnc1 | 3.95
20 | COC(=O)c1ncccc1N1CCCCC1 | -8.77
21 | CCOC(=O)N1CCN(c2nc(N3CCCC3)c3ccccc3n2)CC1 | -5.31
22 | Cc1ccn(Cc2nc(CC(C)C)no2)c(=O)c1 | 6.21

Row | SMILES | cytotoxicity at 10 µM [%]
23 | COCCOCC1(CNCc2ccc(F)cc2)C[C@@H](O)[C@@H](O)C1 (some centres undefined) | -3.1
24 | CC(C)c1n[nH]c(C2CN(C(=O)CCn3ccccc3=O)CCO2)n1 (centres undefined) | 4.48
25 | O=C(NCc1cncc2c1CCN(Cc1ccoc1)C2)C1CC1 | 4.03
26 | Fc1cnc(N2CCOC3(CCN(Cc4ccsc4)CC3)C2)nc1 | 2.6
27 | CCc1nnc(CS(=O)(=O)c2ccc(C)cc2)n1C | 7.05
28 | CCCN1C(=O)C2(CCCCC2)NC1c1c[nH]nc1-c1cccnc1 (centres undefined) | 4.59
29 | Cc1cc(C)c(CNC(=O)NCC(O)c2cccc(F)c2)c(=O)[nH]1 (centres undefined) | -4.37
30 | CCCc1nc(C)cc(NCc2ccc(S(N)(=O)=O)cc2)n1 | 10.3
31 | Cc1ncc(CNC(=O)CCc2cccs2)c(C2CCCN2C)n1 (centres undefined) | -9.72
32 | O=C(CCN1CCCO1)N1CC[C@@H](c2ccc3ccccc3c2)[C@H](O)C1 | -1.04
33 | CC1COCCN1Cc1noc(C(C)(C)C)n1 (centres undefined) | 5.67
34 | O=C(CN1C(=O)CCC1=O)NCCc1nc(C2CC2)cc(C(F)(F)F)n1 | -2.02
35 | CNc1nc2c(s1)C(c1cccc(F)c1F)CC(=O)N2 (centres undefined) | -2.15
36 | O=C(c1ccc2c(c1)CCO2)N1CCN(c2ncccn2)CC1 | 8.92
37 | Cc1ccc(C)c(NC(=O)Cn2cc(I)cn2)c1 | 7.72
38 | Cc1nc(CN2CCCC2Cn2cncn2)nc2ccccc12 (centres undefined) | -1.63
39 | CN(C(=O)c1ccc[nH]1)C1CC(=O)N(Cc2ccccc2)C1=O (centres undefined) | 8.02
40 | CCN(CC)C(=O)Cn1ccc2cc(NC(=O)C3CC3)ccc21 | -3.87
41 | CC(C)(C)NC(=O)C1(Cc2ccccc2-c2ccncc2)CCOCC1 | -6.99
42 | COc1cccc2c(C)c(C(=O)N3CCNCC3C(N)=O)[nH]c12 (centres undefined) | 1.67
43 | CC(C)CCN(C(=O)CCn1cc(S(N)(=O)=O)cn1)C1CC1 | 3.92
44 | CCc1nc(C)sc1CN1CC[C@](C)(O)[C@H](C)C1 | -2.11

Row | SMILES | cytotoxicity at 10 µM [%]
45 | CC(C)Cc1nc(CN2CCC3(CCCO3)CCC2=O)no1 (centres undefined) | 1.95
46 | CCCc1cc(C(=O)N(C)Cc2ccc(OC)c3ncccc23)n(C)n1 | 37.2
47 | Cn1cnnc1C1CCCN(C(=O)c2cc3ccccc3[nH]2)C1 (centres undefined) | -7.88
48 | COC(=O)NCCCC(=O)NCC1(c2cccc(Cl)c2)CC1 | 1.42
49 | CC(C)CCn1c(=O)n(CCn2cccc2)c2cc(C(=O)O)cnc21 | -2.95
50 | Cc1cc(C)n(-c2ccc(C(=O)N3CCCC3c3cnn(C)c3)cc2)n1 (centres undefined) | -7.41
51 | CN(CC(=O)NC(C)(C)C)Cc1nc(-c2ccccc2)c[nH]1 | -2.23
52 | CCN1CCN(C(=O)NCc2cccnc2-n2cccn2)CC1 | -7.97
53 | Cn1cc2ncn(C3CCN(c4ccccc4F)CC3)c(=O)c2n1 | 4.44
54 | Cc1cnc(CN(C)C2CCN(Cc3nccn3C)C2)o1 (centres undefined) | -7.03
55 | CCn1cc(C(=O)N2CCCN(c3cccnn3)CC2)c2ccccc21 | -0.418
56 | CC(C)c1n[nH]c(C2CN(C(=O)c3cc(C4CC4)on3)CCO2)n1 (centres undefined) | -1.7
57 | COCCN(C)C[C@@H]1CN(c2nnc(C(C)C)s2)C[C@@H]1CO | -2.35
58 | CC(=O)N1CCC(N2CCOC(CC3CCCCC3)C2)CC1 (centres undefined) | 6.46
59 | CCc1nc(C2CCCN(C(=O)CCn3ccccc3=O)C2)no1 (centres undefined) | -12.3
60 | Cc1cc(=O)[nH]c(-n2nc(C)c(CCC(=O)NCc3cccs3)c2C)n1 | 10.3
61 | Cc1nc(N2CCOCC2)nc2c1CN(C(=O)Cc1ccccn1)CC2 | -7.61
62 | Fc1ccccc1CN1CCC(c2n[nH]c(C3CC3)n2)CC1 | 6.21
63 | Clc1cnc(NCc2ccccc2N2CCOCC2)nc1 | -0.234
64 | Cc1cnn(C2CCCN(C(=O)c3ccc(Cn4ccnc4)cc3)C2)c1 (centres undefined) | 2.54
65 | O=C(c1ccccc1)N1C[C@@H]2CCCO[C@@H]2[C@H](N2CCCC2)C1 | -2.02
66 | CNS(=O)(=O)CCn1cc(-c2ccc(NC(C)=O)cc2)nn1 | -4.5

Row | SMILES | cytotoxicity at 10 µM [%]
67 | Cc1nc(C2CCCN(C(=O)CO)C2)cc(N2CCOCC2)n1 (centres undefined) | -12.9
68 | Cc1cnc(N2CCn3c(CN4CCOCC4)nnc3C2)nc1 | -153
69 | NC(=O)c1c[nH]nc1NCc1ccc2c(c1)OCO2 | -2.9
70 | CC(C)N1CCc2nnc(COc3cncnc3)n2CC1 | 2.7
71 | O=C(c1ncccc1O)N1CCc2c(nc(-c3ccncc3)[nH]c2=O)C1 | -0.918
72 | Cn1c(Nc2cn[nH]c2)c(C#N)c(=O)n(C)c1=O | 14.9
73 | CCc1n[nH]c(C2CN(C(=O)c3cnc[nH]3)CCO2)n1 (centres undefined) | -0.481
74 | CC(C(=O)N1CCCN(Cc2cnn(C(C)C)c2)CC1)n1ccnc1 (centres undefined) | -11.8
75 | Cc1cnn(CC(=O)Nc2cc(-n3nnnc3C3CC3)ccc2F)c1 | -5.46
76 | CC(C(=O)N1CCCN(Cc2ccc(C#N)cc2)CC1)n1ccnc1 (centres undefined) | -10.9
77 | c1cnc(NC[C@@H]2CCC[C@@H]3CN(Cc4cccnc4)C[C@@H]32)nc1 | -14.3
78 | CC(NCCCN1CCCN(C)CC1)C(C)(C)C (centres undefined) | 29.9
79 | COC1CN(C(=O)Nc2ccccc2)CCC(=O)N(C)c2ccccc21 (centres undefined) | -9.69
80 | Cc1nc2c(c(C)c1CC(=O)Nc1cccc(C#N)c1)c(=O)[nH]n2C | 3.99
81 | O=C1NCCCc2[nH]c(C3CCCN(C(=O)C4CC4)C3)nc21 (centres undefined) | 3.55
82 | Cc1ccc(CS(=O)(=O)CC(=O)NCc2ccccc2F)cc1 | 0.515
83 | Cc1cc(C)n(C2CCCN(C(=O)CCOc3ccccc3F)C2)n1 (centres undefined) | -6.19
84 | Cn1nnc2c1CCN(Cc1ccncc1)C2COCc1ccccc1 (centres undefined) | -134
85 | COc1ccnc(CN2CC(=O)N(c3ccc(C)cc3)CC2C)c1OC (centres undefined) | -10.8
86 | CCNS(=O)(=O)c1ccc(C)c(C(=O)N(C)Cc2ccco2)c1 | 0.685
87 | CCn1nc(C)c(CCNC(=O)c2cccc(-n3cccn3)c2)c1C | -12.9
88 | COc1ccccc1C(=O)N(C)C1CCN(c2ccccn2)CC1 | -15.4

Row | SMILES | cytotoxicity at 10 µM [%]
89 | Cc1nc(-c2cnn(C)c2)sc1C(=O)NCc1ccc(C)n1C | 9.25
90 | COc1cc(CNCc2c(C)nn(C)c2N(C)C)ccc1C | -9.16
91 | Cn1nc(COCC2CC2)c2c1CN(C(=O)c1ccno1)CC2 | -5.91
92 | O=C(NC1CCC1)[C@@H]1C[C@@H]2CCN(CCc3ccccc3)C[C@H]2O1 | -72.7
93 | CCN(CC)c1ncccc1CNCc1ccc(Cl)s1 | 10.6
94 | CC(C)c1nc(C2CCCN2Cc2nccn2CC(F)(F)F)no1 (centres undefined) | -18.9
95 | Cc1c(C(=O)N(C)CC(C)O)sc2nc(C(F)(F)F)ccc12 (centres undefined) | -0.943
96 | N#Cc1ccc(Cl)cc1NCC1CCOC1 (centres undefined) | 3.09
97 | CN(Cc1ccco1)Cc1ccccc1CNC(=O)c1cnccn1 | 17.1
98 | CN(Cc1nc(Cc2cccc(C(F)(F)F)c2)no1)C(C1CC1)C1CC1 | 0.92
99 | Cc1ccsc1CN1CC[C@H]2OCC[C@@]2(C(=O)N2CCCO2)C1 | -4
100 | Cc1cccnc1CN(C)C(C(=O)O)c1ccc(-n2cccn2)cc1 (centres undefined) | -4.86
101 | Cc1cnn(CC2CN(CC(=O)NCc3ccccn3)CCO2)c1 (centres undefined) | -5.8
102 | O=C(CSc1ccccc1)N1CCc2c(ncnc2N2CCOCC2)C1 | -7.15
103 | CCN(CCC(=O)OC)C(=O)c1cc(F)cc2[nH]cnc12 | -7.37
104 | Cc1ccc(C)c(CS(=O)(=O)CC(=O)NCCCOC(C)C)c1 | -2.51
105 | CCc1nc2n(n1)CC(NCC(=O)Nc1cc(C)nn1C)CC2 (centres undefined) | -10.7
106 | O=C(c1ccc(F)cc1)N1CCC2(CC1)CC(N1CCOCC1)C2 | -7.52
107 | Cc1nonc1C(=O)N1CC[C@@]2(O)CCN(C3CCCCC3)C[C@H]2C1 | -132
108 | Cc1ccc(C2(CN3CCN(Cc4cnc(C)n4C)CC3)CC2)cc1 | -3.99
109 | COc1ccc(NCC(=O)NCC(=O)N2CCCC2)c(C(F)(F)F)c1 | 6.78
